From the array DNA melting data of Ke et al. (doi:10.1101/2024.01.08.574731)

What was measured:
[1] = melting temperature; fluorescence melt of hairpins on a sequencing array, two-state fit, raised by 9.35 °C to match UV melts; conditions: sodium 0.088 M
Procedure, shortened: (§1)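 Bootstrapped two-state fits yielded melting temperature and folding enthalpy for library hairpins. Cy3 fluorescence, with annealed Cy3 and quencher oligos, was imaged on a sequenced MiSeq flow cell in 50 mM Na-HEPES pH 8.0, 25 mM NaCl in 2.5 °C steps up to 60 °C, and normalised to pre-quench Cy3 and to control constructs. Four replicates were combined by inverse variance, and fitted temperatures were raised by 9.35 °C to match UV melts.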

[2] = folding enthalpy; higher = less favourable; fluorescence melt of hairpins on a sequencing array, two-state fit; conditions: sodium 0.088 M
Procedure, shortened: as §1

Sequence | Tm [1] | folding enthalpy [2]
GCCTCGGGAAACCGAAGC ((.((((....)))).)) | 44.6 °C | -23.9 kcal/mol
GCGATGCGAAAGCATTGC ((.((((....)))).)) | 68.7 °C | -43.9 kcal/mol
GGCGCCGGAAACAGCGCC (((((.(....).))))) | 65.2 °C | -34.8 kcal/mol
GTAGGGAAACCTAC (((((....))))) | 46.2 °C | -25 kcal/mol
GATCCGCCGCGGATC ((((((...)))))) | 56.5 °C | -40.5 kcal/mol
GATAACGAAAGTTAATC ((((((....))).))) | 30.7 °C | -15.4 kcal/mol
GATCGATTTTTCGATC ((((((....)))))) | 54.7 °C | -44.3 kcal/mol
GCAGTCGAAAGACAGTGC ((((((....)))..))) | 45.1 °C | -18.4 kcal/mol
GATCACTTGGTGATC ((((((...)))))) | 59.1 °C | -37.5 kcal/mol
GTGGGACGAAAGTCCAC (((.(((....)))))) | 55.9 °C | -13.2 kcal/mol
GCGGGTGCCCGC ((((....)))) | 57.4 °C | -30.3 kcal/mol
GTCTTTCGAAAGAATGAC (((.(((....))).))) | 45.2 °C | -36.6 kcal/mol
GATCTAATCCTAGATC ((((((....)))))) | 38.3 °C | -25.6 kcal/mol
GATCGCACCAGCGATC ((((((....)))))) | 69.3 °C | -31.2 kcal/mol
GTTTCAGAAATGAAAC ((((((....)))))) | 47.2 °C | -27.3 kcal/mol
GCTTGCGAAAGCACTAGC ((((((....)))..))) | 33.8 °C | -12.7 kcal/mol
GGTGACCGAAAGGTAACC (((.(((....))).))) | 57.1 °C | -41.1 kcal/mol
GCTTCTGGAAACAGAAAC (.(((((....))))).) | 32.2 °C | -17.7 kcal/mol
GATCCTCGGTAGGATC ((((((....)))))) | 50.9 °C | -26.9 kcal/mol
GATCGGCGCCCCGATC ((((((....)))))) | 56.8 °C | -39.7 kcal/mol
GGCTCGGCGAAAGCCGCC (((..(((....)))))) | 43 °C | -8.18 kcal/mol
GCCCAGCGAAAGCTGAGC ((.((((....)))).)) | 63.3 °C | -15.2 kcal/mol
GTTCGTCGAAAGACTAAC (((.(((....))).))) | 41.3 °C | -22.2 kcal/mol

Sequence | Tm [1] | folding enthalpy [2]
GCTCGCGAAAGCGGTAGC ((((((....)))..))) | 51 °C | -15.4 kcal/mol
GAGGGACGAAAGTCACTC (((.(((....))).))) | 65.6 °C | -31.2 kcal/mol
GGTGCTGGAAACAGTACC (((.(((....))).))) | 53.5 °C | -43.3 kcal/mol
GACGGCGGAAACACCGCC (.(((.(....).))).) | 44.1 °C | -10.1 kcal/mol
GAAATCGGAAACGATTTC (((((((....))))))) | 59.5 °C | -42.9 kcal/mol
GCTGTAGGAAACTGCAGC ((((.((....)).)))) | 52.6 °C | -43.3 kcal/mol
GTGCTTGGAAACAAGTGC (..((((....))))..) | 43 °C | -21 kcal/mol
GTCTTAGGAAACTAGGAC (((.(((....))).))) | 38.4 °C | -33.8 kcal/mol
GATCCTTTCTAGGATC ((((((....)))))) | 53.7 °C | -40.5 kcal/mol
GTCCGGCGAAAGCCGAC (((.(((....)))))) | 49.1 °C | -9.75 kcal/mol
GTTGCCGCGAAAGCGAAC (((..(((....)))))) | 35.6 °C | -12.6 kcal/mol
GCCGTTGGAAACGATGGC (((.(.(....).).))) | 42.9 °C | -23.1 kcal/mol
GATCAGAGATCTGATC ((((((....)))))) | 50.1 °C | -24.3 kcal/mol
GCCGAAGGAAACTCCGGC ((((.((....)).)))) | 48.3 °C | -28 kcal/mol
GGGTACGAAAGTAAACCC ((((((....)))..))) | 47.3 °C | -28.4 kcal/mol
GGTGATGAAAATCACC ((((((....)))))) | 62.5 °C | -32.1 kcal/mol
GGGTCGGGAAACTGGCCC (((.(.(....).).))) | 50.6 °C | -35.8 kcal/mol
GTGGCTGGAAACAGCTGC (..((((....))))..) | 47.4 °C | -15.6 kcal/mol
GGGAAGTCGAAAGACCCC (((..(((....)))))) | 44.8 °C | -22.7 kcal/mol
GCAGAGGGAAACCTCCAC (..((((....))))..) | 25.4 °C | -13.7 kcal/mol
GATCACTGTGGTGATC ((((((....)))))) | 59.4 °C | -45.6 kcal/mol
GCTAATGGAAACATCAGC (((.(((....))).))) | 32.5 °C | -22.2 kcal/mol
GACCGTCCGAAAGGAGTC (((..(((....)))))) | 28.6 °C | -11.8 kcal/mol
